Test results reported in ChEMBL document CHEMBL1134394, “Synthesis and biological activity of aminoguanidine and diaminoguanidine analogues of the antidiabetic/antiobesity agent 3-guanidinopropionic acid” (2001).
“And” between values parts separate entries of the source, which are not always exact repeats. Identical values can stand only once.

Columns and labels:
[1] = In vivo blood glucose was determined in obese, hyperglycemic, hyperinsulinemic, insulin-resistant KKAy mice after a dose of 500 mg/kg for 4 days; assay type: functional, Mus musculus
Mus musculus [2] = experiment: Terminal lean body weight was determined in ob/ob mice after oral administration for two weeks (control = 25+/-1); assay type: functional
Mus musculus [3] = organism: Mus musculus; experiment: Initial body weight was determined in ob/ob mice (control=55+/-1); assay type: functional
Mus musculus [4] = organism: Mus musculus; experiment: Average daily dose was determined in ob/ob mice(control=0); assay type: functional
Mus musculus [5] = experiment: Average daily food consumption was determined in ob/ob mice after oral administration for two weeks (control = 90+/-3); assay type: functional
Mus musculus [6] = experiment: Terminal blood glucose level was determined in ob/ob mice after oral administration for two weeks (control = 226+/-29); assay type: functional
In short: (§1)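 ob/ob mice on Purina 5015 chow, given drug as admixture in milled chow for 14 days. Intake measured from food-bowl weight change. Blood from retro-orbital sinus, heparinized, kept on ice and analyzed promptly. Blood glucose measured before and after treatment. Group sizes 8–15, housed at 21 °C on 12 h light–dark cycle; two-way ANOVA, Student–Newman–Keuls post hoc.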

Mus musculus [7] = organism: Mus musculus; experiment: Initial blood glucose level was determined in ob/ob mice (control=228+/-19); assay type: functional; in short: as §1
Mus musculus [8] = experiment: Terminal body weight was determined in ob/ob mice after oral administration for two weeks (control = 53+/-1); assay type: functional
Mus musculus [9] = experiment: Terminal fat body weight was determined in ob/ob mice after oral administration for two weeks (control = 28+/-0.9); assay type: functional
[10] = molecular target: Creatine kinase M-type (Homo sapiens) (UniProt P06732); experiment: Reaction rate of creatine kinase activity is determined at 1 mM concentration
[11] = Inhibition of creatine transport was assessed from Percent inhibition of [C14] creatine uptake; assay type: functional; design: concentration or dose not given beside the values; details: dose or concentration not given here
[12] = molecular target: Creatine kinase M-type (Homo sapiens) (UniProt P06732); experiment: Reaction rate of creatine kinase was determined at 50 mM concentration (relative to creatine)
Mus musculus [13] = experiment: In vivo blood glucose was determined in obese,hyperglycemic,hyperinsulinemic,insulin-resistant KKAy mice after a dose of 500 mg/kg for 4 days; assay type: functional
In short: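 KKAy mice (obese, hyperinsulinemic) grouped into treated and control (n = 6) after pretest glucose on an Alpkem autoanalyzer. Compound given in food at 500 mg/kg for 4 days, then nonfasting blood glucose measured. Result expressed as treated/control (T/C). Wilcoxon rank-sum test applied when T/C < 0.80.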

[14] = molecular target: Creatine kinase M-type (Homo sapiens) (UniProt P06732); experiment: Reaction rate of creatine kinase was determined (relative to creatine)
Rhesus monkey [15] = experiment: Fasting plasma glucose was determined in insulin-resistant Rhesus monkeys after a treatment sequence of placebo followed by a dose of 3 mg/kg/day; assay type: functional, organism-based; details: Cercopithecidae
In short: (§2)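 Insulin-resistant rhesus monkeys (ovariectomized females, 15–30 years) dosed orally once daily around 8 a.m., drug dissolved in diet orange soda and drunk voluntarily from a syringe tip. Sequence: placebo, 10 mg/kg/day, placebo, 3 mg/kg/day; placebo phases averaged. Meal tolerance test in conscious animals: glucose and insulin after overnight fast and for 3 h after a liquid meal. Insulin by double-antibody RIA (125I-porcine insulin tracer, human insulin standard); repeated-measures ANOVA, Tukey post hoc.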

Rhesus monkey [16] = experiment: Post-prandial plasma insulin was determined in insulin-resistant Rhesus monkeys after a treatment sequence of placebo followed by a dose of 3 mg/kg/day; assay type: functional, organism-based; details: Cercopithecidae; in short: as §2
Rhesus monkey [17] = experiment: Post-prandial plasma insulin was determined in insulin-resistant Rhesus monkeys after a treatment sequence of placebo followed by a dose of 10 mg/kg/day; assay type: functional, organism-based; details: Cercopithecidae; in short: as §2
Rhesus monkey [18] = experiment: Fasting plasma insulin was determined in insulin-resistant Rhesus monkeys after a treatment sequence of placebo followed by a dose of 10 mg/kg/day; assay type: functional, organism-based; details: Cercopithecidae
In short: (§3)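 Ovariectomized female rhesus monkeys aged 15–30 y, with fasting insulin and glucose elevated over the colony norm. Compound dissolved in diet orange soda and drunk voluntarily from a syringe once daily at ~8:00 a.m. Sequence: placebo, 10 mg/kg/day, placebo, 3 mg/kg/day; placebo phases averaged. Overnight fast. Insulin by double-antibody RIA (guinea pig anti-human insulin, 125I-porcine insulin tracer, human insulin standard). Repeated-measures ANOVA, Tukey post hoc.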

Rhesus monkey [19] = experiment: Fasting plasma insulin was determined in insulin-resistant Rhesus monkeys after a treatment sequence of placebo followed by a dose of 3 mg/kg/day; assay type: functional, organism-based; details: Cercopithecidae; in short: as §3
Mus musculus [20] = organism: Mus musculus; experiment: Average daily dose was determined in ob/ob mice(0); assay type: functional
[21] = molecular target: Creatine kinase M-type (Homo sapiens) (UniProt P06732); experiment: Reaction rate of creatine kinase activity is determined at 100 mM concentration (relative to creatine)

Creatine kinase M-type (Homo sapiens), sequence (P06732 whole entry): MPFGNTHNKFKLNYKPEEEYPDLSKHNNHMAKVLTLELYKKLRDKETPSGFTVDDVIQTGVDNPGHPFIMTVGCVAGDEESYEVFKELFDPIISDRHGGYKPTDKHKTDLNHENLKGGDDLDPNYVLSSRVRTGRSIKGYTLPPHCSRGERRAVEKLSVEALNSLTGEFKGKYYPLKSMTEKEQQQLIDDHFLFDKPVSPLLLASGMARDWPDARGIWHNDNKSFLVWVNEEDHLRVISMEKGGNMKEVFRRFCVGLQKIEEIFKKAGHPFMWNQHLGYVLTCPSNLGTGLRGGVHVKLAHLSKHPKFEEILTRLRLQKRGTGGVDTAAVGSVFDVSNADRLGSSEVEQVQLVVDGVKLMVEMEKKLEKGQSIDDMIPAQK

Structure (SMILES) | MISS T/C [1] | other results
N=C(N)NNC(C(=O)O)c1ccccc1 (stereo not drawn) | 1.11 | –
CC(C)(C)OC(=O)NNC(=NCC(=O)O)NNC(=O)OC(C)(C)C | 0.86 | –
N=C(N)N/N=C(/C(=O)O)c1ccccc1 | 1.04 | –
O=C(O)/C=N/NC1=NCCN1 | 1.01 | –
Cl.Cl.N=C(CN)NCCC(=O)O | 0.97 | –
CN1NC(=O)CN=C1NN | 1.16 | –
N=C(N)/N=C(\N)NCCS(=O)O | 0.92 | –
N=C(N)C(=N)NCC(=O)O | 1.08 | –
N=C(NN)NCC(=O)O | 0.51 | Body weight (Mus musculus [2]): 23 g; Body weight (Mus musculus [3]): 52 g; Dose (Mus musculus [4]): 436 mg/kg; Food intake (Mus musculus [5]): 87 g/kg; Blood glucose (Mus musculus [6]): 97 mg/dL; Blood glucose (Mus musculus [7]): 227 mg/dL; Body weight (Mus musculus [8]): 46 g; Body weight (Mus musculus [9]): 23 g
N=C(N)NCC(=O)O [GUANIDINO ACETATE] | <0.62 | –
N/N=C(\NN)N[C@@H](Cc1ccccc1)C(=O)O | 0.88 | –
CC/C(=N\N=C(N)N)C(=O)O.Cl | 0.77 | –
Cl.Cl.N/C(CNCCC(=O)O)=N\O | 1 | –
N=C(N)/N=C(\N)NCCCC(=O)O | 1.05 | –
CN(CC(=O)O)C(=N)N | – | Reaction rate [10]: 100; inhibition [11]: 92%
CN(C)/N=C(\NN)NCC(=O)O | 0.8 | –
N=C(N)NNCC(=O)O | – | Reaction rate [12]: 0.24; blood glucose treated/control ratio (Mus musculus [13]): <0.61; inhibition [11]: 36%
N/C(=N\N=C\C(=O)O)N/N=C/C(=O)O | 0.88 | –
CC(C)[C@H](N=C(NN)NN)C(=O)O | 0.56 | –
Cl.Cl.N=C(CN)NCC(=O)O | 0.95 | –
Cl.NCCNC(=NCC(=O)O)NCCN | 0.86 | –

Structure (SMILES) | MISS T/C [1] | other results
N=C(N)N/N=C(\Cc1ccccc1)C(=O)O | 0.68 | –
Cl.NNC1=NC(=O)CNN1 | 1 | –
N=C(N)NNC(Cc1ccccc1)C(=O)O (stereo not drawn) | 0.87 | –
CNC(=N)N/N=C/C(=O)O | 0.94 | –
N=C(NN)NCCC(=O)O | 0.83 | –
CCC(NN=C(N)N)C(=O)O (stereo not drawn) | 1.08 | –
CN(C)CCNC(=NCC(=O)O)NCCN(C)C | 0.95 | –
CC(C)=NNC(=N)NNCC(=O)O | 0.98 | –
N=C(N)/N=C(\N)NCCC(=O)O | 0.88 | –
COC(=O)NNC(=NCC(=O)O)NNC(=O)OC | 0.92 | –
N/N=C(\N)N(N)CC(=O)O | – | Body weight (Mus musculus [2]): <22 g; Body weight (Mus musculus [3]): <59 g; Reaction rate [14]: 0; Plasma glucose (Rhesus monkey [15]): 81 mg/dL and < 64 mg/dL; Dose (Mus musculus [4]): 26 mg/kg; AUC (Rhesus monkey [16]): 38 mU min dl-1; AUC (Rhesus monkey [17]): 30 mU min dl-1; Plasma insulin (Rhesus monkey [18]): 35 uU ml-1; blood glucose treated/control ratio (Mus musculus [13]): <0.43; Food intake (Mus musculus [5]): <52 g/kg; Plasma insulin (Rhesus monkey [19]): 41 uU ml-1; Blood glucose (Mus musculus [6]): <57 mg/dL; Blood glucose (Mus musculus [7]): 228 mg/dL; Body weight (Mus musculus [8]): <44 g; Body weight (Mus musculus [9]): <22 g
N=C(N)NCCC(=O)O [OMPENACLID] | – | Body weight (Mus musculus [2]): 24 g; Body weight (Mus musculus [3]): 54 g; Dose (Mus musculus [20]): 377 mg/kg; Reaction rate [21]: 2.4; Food intake (Mus musculus [5]): 75 g/kg; Blood glucose (Mus musculus [6]): 147 mg/dL; Blood glucose (Mus musculus [7]): 229 mg/dL; Body weight (Mus musculus [8]): 48 g; inhibition [11]: 97%; Body weight (Mus musculus [9]): <24 g
NNC(=NCCCC(=O)O)NN | 0.93 | –
N/N=C(/NCC(=O)O)NN1CCOCC1 | 1 | –
CC1=NN=C(NCC(=O)O)NN1 | 0.97 | –
Nc1nccn1NCC(=O)O | 0.99 | –
N/N=C(/NCC(=O)O)NNc1ccccn1 | 0.91 | –
C[C@@H](N=C(NN)NN)C(=O)O | 0.66 | –
Cl.Cl.N=C(N)C(=N)NCCC(=O)O | 1.1 | –
N=C(N)NNCCC(=O)O | 1.11 | –
Nc1nncc(O)n1 | 0.98 | –

Structure (SMILES) | MISS T/C [1] | other results
N=C(N)N/N=C/C(=O)O | <0.52 | –
N/N=C(/NCC(=O)O)NNC(N)=O | 0.86 | –
O=C(O)CNC1=NNC(=O)NN1 | 1.04 | –
N=C(NCCN)NCC(=O)O | 0.99 | –
C[C@H](N=C(NN)NN)C(=O)O | 0.57 | –
CC(C)(C)OC(=O)NCCNC(=NCC(=O)O)NCCNC(=O)OC(C)(C)C | 0.9 | –
N=C(N)/N=C(\N)NCC(=O)O | 1.01 | –
Cl.Cl.N/C(CNCC(=O)O)=N\O | 0.88 | –
NNC(=NCCC(=O)O)NN | 0.78 | –
NC(=O)NNC(=NCC(=O)O)NNC(N)=O | 0.86 | –
CCCCCC/C(=N\N=C(N)N)C(=O)O | 0.73 | –
NN1CCNN=C1NCC(=O)O | 0.77 | –
N=C(N)N(N)CC(=O)O | 1.04 | –
Cl.Cl.N=C(N)CNCCC(=O)O | 0.96 | –
CC(C)(C)OC(=O)NCC/N=C(\NN)NCC(=O)O | 0.81 | –
COC(=O)CNN=C(N)N.Cl | 1.12 | –
N/N=C(\NCCO)NCC(=O)O | 1.01 | –
Cl.Cl.NCC(CN)CCC(=O)O | 0.84 | –
N/N=C(\NN)N[C@H](C(=O)O)c1ccccc1 | 1.06 | –
Cl.O=C(O)/C=N/Nc1ccccn1 | <0.73 | –
CN(/N=C/C(=O)O)C(=N)N | 0.95 | –

Structure (SMILES) | MISS T/C [1] | other results
Cc1cc(C)n(NC(=NCC(=O)O)Nn2nc(C)cc2C)n1 | 1 | –
N/N=C(/NCC(=O)O)Nc1cc[nH]n1 | 0.89 | –
Cl.Cl.N=C(N)CNCC(=O)O | 1.18 | –
Cl.NC1=NC(=O)CNN1 | 1.08 | –
CCOC(=O)CC/N=C(\N)N=C(N)N.Cl.Cl | 1.06 | –
COC(=O)/C=N/N=C(N)N | 1.16 | –
N/C(=N/NCC(=O)O)N/N=C/c1ccccc1 | 0.89 | –
COC(=O)CC/N=C(\N)C(=N)N.Cl.Cl | 1 | –
CC(C)NNC(=N)NNCC(=O)O | 0.9 | –
N=C(NN)NNCC(=O)O | – | Body weight (Mus musculus [2]): <22 g; Body weight (Mus musculus [3]): 52 g; Reaction rate [14]: 0; Dose (Mus musculus [4]): 406 mg/kg; blood glucose treated/control ratio (Mus musculus [13]): 0.69; Food intake (Mus musculus [5]): 81 g/kg; Blood glucose (Mus musculus [6]): <85 mg/dL; Blood glucose (Mus musculus [7]): 226 mg/dL; Body weight (Mus musculus [8]): <43 g; inhibition [11]: 26%; Body weight (Mus musculus [9]): <20 g
NNC(=NCC(=O)O)NN | – | Reaction rate [14]: 0.1; blood glucose treated/control ratio (Mus musculus [13]): 0.23; inhibition [11]: 88%
N/C(=N/CC(=O)O)NO | 1.06 | –
N=C(NN)NCCCC(=O)O | 1.14 | –
NNc1nncc(O)n1 | 0.84 | –
CN(NC(=NCC(=O)O)NN(C)C(=O)OC(C)(C)C)C(=O)OC(C)(C)C | 0.85 | –
O=C(O)CN=C(NCCO)NCCO | 1.07 | –
CC(=O)NNC(=NCC(=O)O)NNC(C)=O | 0.84 | –
C/C(=N\N=C(N)N)C(=O)O.Cl | 0.9 | –
Nc1nncn1NCC(=O)O | 0.96 | –
